Calls of active or inactive are those of the source. No cut-off for these calls is given here.
Key:
Candida albicans [1] = experiment: Antifungal activity against 10^6 CFU/mL Candida albicans PC31 assessed as cell survival at 5 uM preincubated for 30 mins in dark followed by irradiation measured after 30 mins; assay type: functional
Nucleic Acid [2] = experiment: Binding affinity to calf thymus DNA assessed as DNA cleavage at 20 uM after 2 hrs irradiation by agarose gel electrophoresis; assay type: nucleic-acid assay; conditions: Bos taurus
Summary of the method: (§1)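 Calf thymus DNA (1.3 × 10^-4 M, base pairs) was mixed with 20 µM sensitizer in TE buffer (10 mM Tris-HCl, 1 mM EDTA, pH 7.6). Mixtures were irradiated in open tubes with visible light (90 mW/cm²) at room temperature for 1–5 h; dark controls were included. Samples were run on 1% agarose in TBE at 2.9 V/cm for 2 h.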

Candida albicans [3] = experiment: Photocytotoxicity against Candida albicans PC31 assessed as release of intracellular DNA and protein at 5 uM preincubated for 30 mins in dark followed by irradiation measured after 30 mins by UV-vis spectroscopic analysis; assay type: functional, organism-based
Summary of the method: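 PC31 cells (~10^7 CFU/mL in 2 mL PBS) were incubated with 5 µM porphyrin for 30 min in the dark, then irradiated 30 min with visible light (162 J/cm²). After centrifugation at 13,000 rpm for 5 min, supernatants were scanned by UV–visible spectroscopy, with absorbance at 260 nm taken as the release read-out. Freeze–thaw lysis in liquid nitrogen gave the positive control.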

Candida albicans [4] = experiment: Photocytotoxicity against Candida albicans PC31 assessed as change in cell morphology at 5 to 10 uM preincubated for 30 mins in dark followed by irradiation measured after 30 mins by transmission electron microscopy; assay type: functional, organism-based
Summary of the method: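 PC31 suspensions (~10^7 CFU/mL) were given 5 or 10 µM sensitizer for 30 min in the dark at 37 °C, then irradiated 30 min with visible light (162 J/cm²). Cells were fixed in 4% formaldehyde/2% glutaraldehyde in 0.1 M cacodylate for 2 h, then post-fixed in 1% OsO4. They were acetone-dehydrated, Araldite-embedded, cut at 80–100 nm, stained with uranyl acetate and lead citrate, and imaged by TEM.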

Nucleic Acid [5] = experiment: Binding affinity to Candida albicans PC31 DNA assessed as genomic DNA cleavage at 5 uM preincubated for 30 mins in dark followed by irradiation measured after 30 mins by agarose gel electrophoresis; assay type: nucleic-acid assay
Summary of the method: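 PC31 cells (~10^7 CFU/mL in PBS) received 5 µM sensitizer for 30 min at 37 °C in the dark, then 30 min visible light (162 J/cm²). Genomic DNA was extracted with a commercial kit immediately after irradiation. It was run on 1% agarose in TBE (pH 8) at 2.9 V/cm for 2 h beside an irradiated control.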

Candida albicans [6] = experiment: Antifungal activity against 10^7 CFU/mL Candida albicans PC31 preincubated for 30 mins in dark followed by irradiation measured after 30 mins; assay type: functional, organism-based; conditions: PC31, light or radiation study
Summary of the method: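 IC50 was derived from PBS suspensions of PC31 (~10^7 CFU/mL) treated with 0.1–10 µM porphyrin for 30 min in the dark at 37 °C. Cells were then irradiated for 30 min with water-filtered visible light from a 150 W lamp. Survival was counted as CFU on Sabouraud agar after ~48 h at 37 °C.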

Candida albicans [7] = experiment: Antifungal activity against 10^7 CFU/mL Candida albicans PC31 assessed as cell survival at 5 uM preincubated for 30 mins in dark followed by irradiation measured after 30 mins; assay type: functional
Summary of the method: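 C. albicans PC31 grown overnight in Sabouraud broth at 37 °C to stationary phase, then resuspended in 10 mM PBS pH 7.0 at ~10^7 CFU/mL. Incubated with 5 µM porphyrin for 30 min in the dark at 37 °C. Irradiated 30 min with visible light from a 150 W lamp, water-filtered (fluence 162 J/cm²). CFU counted on Sabouraud agar after ~48 h at 37 °C, plated in triplicate. Three separate experiments, mean ± SD.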

Nucleic Acid [8] = experiment: Binding affinity to calf thymus DNA assessed as DNA cleavage at 20 uM after 1 hr irradiation by agarose gel electrophoresis; assay type: nucleic-acid assay; conditions: Bos taurus; summary of the method: as §1
Nucleic Acid [9] = experiment: Binding affinity to calf thymus DNA by spectrophotometric analysis; assay type: nucleic-acid assay; conditions: Bos taurus
Summary of the method: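 Absorbance titration: concentrated calf thymus DNA stock was added to ~2 µM porphyrin in PBS. Apparent KDNA was calculated from the Soret-maximum absorbance change, assuming 1:1 stoichiometry and DNA in large excess, via a double-reciprocal fit (1/ΔA vs 1/[DNA]). Three separate experiments, mean ± SD.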

Nucleic Acid [10] = experiment: Binding affinity to calf thymus DNA assessed as DNA cleavage at 20 uM by agarose gel electrophoresis in absence of irradiation; assay type: nucleic-acid assay; conditions: Bos taurus; summary of the method: as §1
Nucleic Acid [11] = experiment: Binding affinity to calf thymus DNA assessed as DNA cleavage at 20 uM after 5 hrs irradiation by agarose gel electrophoresis; assay type: nucleic-acid assay; conditions: Bos taurus; summary of the method: as §1
Nucleic Acid [12] = experiment: Binding affinity to calf thymus DNA assessed as reduction in electrophoretic DNA mobility at 20 uM after 1 to 5 hrs irradiation by agarose gel electrophoresis; assay type: nucleic-acid assay; conditions: Bos taurus
Summary of the method: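 Calf thymus double-stranded DNA (1.3 × 10^-4 M, in base pairs) mixed with 20 μM sensitizer in TE buffer (10 mM Tris-HCl, 1 mM EDTA, pH 7.6). Irradiated with visible light (90 mW/cm²) at room temperature for 1, 2, 3, 4 or 5 h. Samples then run on 1% agarose gels in TBE buffer (pH 8) at 2.9 V/cm for 2 h. Controls: DNA alone, DNA with sensitizer in dark, irradiated DNA.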

Row | Structure (SMILES) | log10CFU/ml (Candida albicans [1]) | Activity (Nucleic Acid [2]) [%] | Activity (Candida albicans [3]) | Activity (Candida albicans [4]) | Activity (Nucleic Acid [5]) | IC50 (Candida albicans [6]) [nM] | log10CFU/ml (Candida albicans [7]) | Activity (Nucleic Acid [8]) [%] | Kapp (Nucleic Acid [9]) [×10⁵ /M] | Activity (Nucleic Acid [10]) | Activity (Nucleic Acid [11]) [%] | Activity (Nucleic Acid [12])
1 | C[N+](C)(C)c1ccc(-c2c3nc(c(-c4ccc([N+](C)(C)C)cc4)c4ccc([nH]4)c(-c4ccc([N+](C)(C)C)cc4)c4nc(c(-c5ccc([N+](C)(C)C)cc5)c5ccc2[nH]5)C=C4)C=C3)cc1 | 5 | > 90 | inactive | Active | inactive | 230 | 3.5 | 59.3 | 7.5 | – | – | –
2 | C[N+](C)(C)c1ccc(-c2c3nc(c(-c4ccc([N+](C)(C)C)cc4)c4ccc([nH]4)c(-c4ccc([N+](C)(C)C)cc4)c4nc(c(-c5ccc(C(F)(F)F)cc5)c5ccc2[nH]5)C=C4)C=C3)cc1 | 5 | – | inactive | Active | inactive | 160 | 3.5 | 19.7 | 6.7 | inactive | 50 | –
3 | C[n+]1ccc(-c2c3nc(c(-c4cc[n+](C)cc4)c4ccc([nH]4)c(-c4cc[n+](C)cc4)c4ccc([nH]4)c(-c4cc[n+](C)cc4)c4nc2C=C4)C=C3)cc1 [TMPYP4] | 5 | – | inactive | Active | inactive | 410 | 3.5 | – | 4.4 | – | – | Active

— ChEMBL document CHEMBL2169771, “Mechanistic aspects of the photodynamic inactivation of Candida albicans induced by cationic porphyrin derivatives” (Eur J Med Chem, 2012)
